Data taken from ChEMBL document CHEMBL3763095, “Naphtho[1',2':4,5]imidazo[1,2-a]pyridine-5,6-diones: Synthesis, enzymatic reduction and cytotoxic activity” (Bioorg Med Chem Lett, 2016).
Activity calls are given as the source filed them. The rule behind the calls is not given here.

Assays:
[1] = target: NAD(P)H dehydrogenase [quinone] 1 (Homo sapiens) (UniProt P15559); experiment: Activity of NQO1 (unknown origin) assessed as O2 uptake at 5 to 15 uM by polarographic analysis in the presence of catalase and 150 to 200 uM NADPH
[2] = target: NAD(P)H dehydrogenase [quinone] 1 (Homo sapiens) (UniProt P15559); experiment: Activity of NQO1 (unknown origin) assessed as reduction of cytochrome c at 5 to 15 uM in the presence of superoxide dismutase and 150 to 200 uM of NADPH
In short: (§1)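 NQO1-catalysed quinone reduction coupled to cytochrome c (50 µM) as the terminal single-electron acceptor.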

Escherichia coli = experiment: Antibacterial activity against Escherichia coli ATCC 25922 after 16 hrs by two-fold microdillution method; format: functional, organism-based
Salmonella enterica = experiment: Antibacterial activity against Salmonella enterica SL 5676 after 16 hrs by two-fold microdillution method; format: functional, organism-based
[3] = target: NAD(P)H dehydrogenase [quinone] 1 (Homo sapiens) (UniProt P15559); experiment: Activity of NQO1 (unknown origin) assessed as reduction of cytochrome c at 5 to 15 uM by spectrophotometric analysis relative to NADPH oxidation rate; design: scale not given: the % may be the effect or the level left; in short: as §1
[4] = target: NAD(P)H dehydrogenase [quinone] 1 (Homo sapiens) (UniProt P15559); experiment: Substrate inhibition of NQO1 (unknown origin) by spectrophotometric analysis in the presence of 12.5 to 200 uM NADPH

Sequence of NAD(P)H dehydrogenase [quinone] 1 (Homo sapiens) (P15559 whole entry): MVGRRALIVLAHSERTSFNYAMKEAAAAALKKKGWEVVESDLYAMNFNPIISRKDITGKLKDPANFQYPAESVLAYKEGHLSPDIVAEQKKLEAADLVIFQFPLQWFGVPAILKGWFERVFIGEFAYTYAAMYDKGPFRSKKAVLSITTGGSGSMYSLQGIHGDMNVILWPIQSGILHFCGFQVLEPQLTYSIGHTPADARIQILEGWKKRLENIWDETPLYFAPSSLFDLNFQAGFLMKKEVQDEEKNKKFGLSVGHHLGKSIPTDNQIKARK

| SMILES | Activity [1] | Activity [2] | Activity (Escherichia coli) | Activity (Salmonella enterica) | Activity [3] | inhibition [4] |
| --- | --- | --- | --- | --- | --- | --- |
| Cc1ccn2c3c(nc2c1)-c1ccccc1C(=O)C3=O | inactive | inactive | inactive | inactive | 180% |  |
| COc1ccc2nc3c(n2c1)C(=O)C(=O)c1ccccc1-3 | inactive | inactive | inactive | inactive | 180% | Active |
| O=C1C(=O)c2c(nc3ccc(Cl)cn23)-c2ccccc21 | inactive | inactive | inactive | inactive | 180% |  |
| O=C1C(=O)c2c(nc3ccc([N+](=O)[O-])cn23)-c2ccccc21 | inactive | inactive | inactive | inactive | 180% |  |
| O=C1C(=O)c2c(nc3ccccn23)-c2ccc([N+](=O)[O-])cc21 | inactive | inactive | inactive | inactive | 180% |  |
| Cc1ccc2nc3c(n2c1)C(=O)C(=O)c1ccccc1-3 | inactive | inactive | inactive | inactive | 180% |  |
| O=C1C(=O)c2c(nc3ccc4ccccc4n23)-c2ccccc21 | inactive | inactive | inactive | inactive | 180% |  |
| O=C1C(=O)c2c(nc3ccc(C(F)(F)F)cn23)-c2ccccc21 | inactive | inactive | inactive | inactive | 180% |  |
| O=C1C(=O)c2c(nc3ccc(Br)cn23)-c2ccccc21 | inactive | inactive | inactive | inactive | 180% |  |
| O=C1C(=O)c2c(nc3ncccn23)-c2ccccc21 | inactive | inactive | inactive | inactive | 180% |  |
| Cc1cccn2c3c(nc12)-c1ccccc1C(=O)C3=O | inactive | inactive | inactive | inactive | 180% |  |
| O=C1C(=O)c2c(nc3ccccn23)-c2ccccc21 | inactive | inactive | inactive | inactive | 180% | Active |
| O=C1C(=O)c2c(nc3ccc(F)cn23)-c2ccccc21 | inactive | inactive | inactive | inactive | 180% |  |
